Usually inhibition stands for how much of the control response was suppressed.

Structures are written as SMILES. Active and inactive are the calls of the source. No cut-off for these calls is given here.

Assay [1] concerns Plasmodium berghei. Nature of the assay: Antimalarial activity against chloroquine-sensitive Plasmodium berghei ANKA infected BALB/c mice (Mus musculus) erythrocytes at 10 uM after 18 hrs as reduced hemoglobin hydrolysis. Type of assay: functional. In short, it runs like this:
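Trophozoite-rich extract from P. berghei-infected mouse blood (30–50% parasitemia, Percoll-enriched mature forms, saponin-lysed, freeze-thawed) digests native mouse hemoglobin with 10 mM GSH in 0.2 M acetate buffer pH 5.4. Compound is added in DMSO. Incubation is 37 °C for 18 h. Globin 14 kDa band is assessed by SDS-PAGE densitometry against a DMSO control and expressed as % inhibition of hydrolysis.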

The test system of assay [2] is Plasmodium berghei. Nature of the assay: Antimalarial activity as MST against chloroquine-sensitive Plasmodium berghei ANKA infected BALB/c mice (Mus musculus) erythrocytes at 20 mg/kg intraperitoneal dose for 4 days (RVb=11.66+/-1.66 days). It counts as functional.
Assay [3] relates to Plasmodium berghei. Briefly: Antimalarial activity against chloroquine-sensitive Plasmodium berghei ANKA infected BALB/c mice (Mus musculus) erythrocytes at 20 mg/kg intraperitoneal dose for 4 days as parasitaemia.
Assay [4] deals with T1, Histidine-rich protein PFHRP-II (Plasmodium falciparum) (UniProt P05227).
T1 sequence (whole entry): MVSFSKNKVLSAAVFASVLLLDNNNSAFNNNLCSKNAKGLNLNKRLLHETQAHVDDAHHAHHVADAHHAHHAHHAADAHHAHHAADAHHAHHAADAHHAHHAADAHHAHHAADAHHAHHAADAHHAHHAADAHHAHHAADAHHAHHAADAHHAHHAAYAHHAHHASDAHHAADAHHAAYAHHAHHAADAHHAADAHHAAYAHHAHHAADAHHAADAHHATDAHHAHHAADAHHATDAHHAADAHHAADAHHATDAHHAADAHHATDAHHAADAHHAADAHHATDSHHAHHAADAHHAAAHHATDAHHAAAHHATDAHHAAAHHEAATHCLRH
Nature of the assay: Inhibition of beta-hematin formation assessed as inhibition of flavoprotein polymerization at 5 to 100 mM after 48 hrs. It counts as functional. In short, it runs like this: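 Hemin chloride in DMSO is mixed with compound in DMSO (100–5 range), tested in triplicate, with water or DMSO controls. Reaction is started with 0.2 M acetate buffer pH 4.4 and run at 37 °C for 48 h. Pellet is washed twice with DMSO, dissolved in 0.2 N NaOH, diluted 1:2 in 0.1 N NaOH, and read at 405 nm. Result is % inhibition of FP polymerization.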

Assay [5] deals with Plasmodium berghei. Briefly: Antimalarial activity as MST against chloroquine-sensitive Plasmodium berghei ANKA infected BALB/c mice (Mus musculus) erythrocytes at 25 mg/kg intraperitoneal dose for 4 days (RVb=11.66+/-1.66 days). It counts as functional.
The test system of assay [6] is Plasmodium berghei. Briefly: Antimalarial activity as parasitaemia against chloroquine-sensitive Plasmodium berghei ANKA infected BALB/c mice (Mus musculus) erythrocytes at 25 mg/kg intraperitoneal dose for 4 days. It counts as functional. In short, it runs like this: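 Male Balb-C mice infected with 10^6 P. berghei ANKA-infected erythrocytes; n=6. Compound is given as a DMSO stock diluted in 2% saline–Tween 20, ip once daily for 4 days starting 2 h post-infection. Chloroquine is given at 25 mg/kg. Day-4 parasitemia is read from Giemsa smears and survival days are recorded versus untreated controls. Mean ± SEM.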

In assay [7] the test system is Plasmodium berghei. Briefly: Antimalarial activity against chloroquine-sensitive Plasmodium berghei ANKA infected BALB/c mice (Mus musculus) erythrocytes at 20 mg/kg intraperitoneal dose for 4 days.

Compound `Nc1nc(N)c2c(n1)N(c1ccccc1)c1cc(Cl)ccc1S2(=O)=O` came in with an inhibition at 10 µM in assay [1] of 83.7%. Besides, the Activity in assay [2] turned out to be 10.8 days; in assay [3], 12.7%. In addition, the inhibition in assay [4] was less than 5%.
With `Nc1n[nH]c2c1S(=O)(=O)c1cc(Cl)ccc1N2c1ccc(Cl)c(Cl)c1`, in assay [1], testing at 10 µM gave an inhibition of 0%. For the same compound, the inhibition in assay [4] is less than 5%.
The corresponding values for `Cc1ccc(N2c3cc(Cl)ccc3S(=O)(=O)c3c(N)nc(N)nc32)cc1` are 50.1% and less than 5%.
On the same counts, the results for `Nc1nc(N)c2c(n1)N(c1ccc(Cl)c(Cl)c1)c1ccc(Cl)cc1S2(=O)=O` are 0% and less than 5%.
On the same counts, the results for `Cc1ccc(C)c(N2c3cc(Cl)ccc3S(=O)(=O)c3c(N)nc(N)nc32)c1` are 64.6% and less than 5%.
The compound `COc1cccc(N2c3ccc(Cl)cc3S(=O)(=O)c3c(N)n[nH]c32)c1` displayed an inhibition at 10 µM in assay [1] of 0%. In addition, in assay [4], the inhibition was less than 5%.
As to `COc1ccc(N2c3ccc(Cl)cc3S(=O)(=O)c3c(N)n[nH]c32)cc1`, the inhibition at 10 µM in assay [1] stood at 0%. Further, the inhibition in assay [4] was less than 5%.
On the same counts, the results for `Nc1n[nH]c2c1S(=O)(=O)c1ccc(Cl)cc1N2c1ccccc1` are 76.4% and less than 5%.
On the same counts, the results for `Cc1ccc(C)c(N2c3cc(Cl)ccc3S(=O)(=O)c3c(N)n[nH]c32)c1` are 69.4% and less than 5%.
In turn, `Cc1ccccc1N1c2ccc(Cl)cc2S(=O)(=O)c2c(N)nc(N)nc21` yielded an inhibition at 10 µM in assay [1] of 0%. In assay [4], the inhibition was less than 5%.
The corresponding values for `Nc1n[nH]c2c1S(=O)(=O)c1ccc(Cl)cc1N2c1ccc(Cl)cc1` are 55.8% and less than 5%.
In turn, `COc1ccc(N2c3cc(Cl)ccc3S(=O)(=O)c3c(N)n[nH]c32)cc1` came in with an inhibition at 10 µM in assay [1] of 54.8%. In addition, in assay [4], the inhibition was less than 5%.
The corresponding values for `Nc1nc(N)c2c(n1)N(c1ccc(Cl)c(Cl)c1)c1cc(Cl)ccc1S2(=O)=O` are 76% and less than 5%.
The corresponding values for `Nc1nc(N)c2c(n1)N(c1ccccc1)c1ccc(Cl)cc1S2(=O)=O` are 0% and less than 5%.
On the same counts, the results for `COc1cccc(N2c3cc(Cl)ccc3S(=O)(=O)c3c(N)n[nH]c32)c1` are 47.3% and less than 5%.
Turning to `Nc1n[nH]c2c1S(=O)(=O)c1cc(Cl)ccc1N2c1ccccc1`, in assay [1], the inhibition at 10 µM is 0%. Besides, in assay [4], the inhibition was less than 5%.
On the same counts, the results for `Cc1ccc(N2c3ccc(Cl)cc3S(=O)(=O)c3c(N)n[nH]c32)cc1` are 0% and less than 5%.
The corresponding values for `COc1cccc(N2c3ccc(Cl)cc3S(=O)(=O)c3c(N)nc(N)nc32)c1` are 0% and less than 5%.
On the same counts, the results for `Nc1nc(N)c2c(n1)N(c1cccc(Cl)c1)c1cc(Cl)ccc1S2(=O)=O` are 0% and less than 5%.
Consider `COc1cccc(N2c3cc(Cl)ccc3S(=O)(=O)c3c(N)nc(N)nc32)c1`, for which the inhibition at 10 µM in assay [1] worked out at 56.3%. For the same compound, the inhibition in assay [4] is less than 5%.
For `CCN(CC)CCCC(C)Nc1ccnc2cc(Cl)ccc12` (configuration not stated) [CHLOROQUINE], the Activity in assay [5] amounted to 30 days; in assay [6], 1.3%. In addition, the inhibition at 10 µM in assay [1] was 24.1%.
`Nc1nc(N)c2c(n1)N(c1cccc(Cl)c1)c1ccc(Cl)cc1S2(=O)=O`: the inhibition at 10 µM in assay [1] amounted to 0%. Further, in assay [4], the inhibition was less than 5%.
In assay [1], `Nc1n[nH]c2c1S(=O)(=O)c1cc(Cl)ccc1N2c1ccc(Cl)cc1` displayed an inhibition at 10 µM of 0%. In assay [4], the inhibition is less than 5%.
Turning to `Cc1ccc(C)c(N2c3ccc(Cl)cc3S(=O)(=O)c3c(N)n[nH]c32)c1`, the inhibition at 10 µM in assay [1] was 0%. In assay [4], the inhibition was less than 5%.
With `CC(C)CC(=O)N[C@H](C(=O)N[C@H](C(=O)N[C@@H](CC(C)C)[C@@H](O)CC(=O)N[C@@H](C)C(=O)N[C@@H](CC(C)C)[C@@H](O)CC(=O)O)C(C)C)C(C)C` [PEPSTATIN], at 10 µM the inhibition in assay [1] was 92.9%.
`Nc1nc(N)c2c(n1)N(c1ccc(Br)cc1)c1ccc(Cl)cc1S2(=O)=O` displayed an inhibition at 10 µM in assay [1] of 0%. Moreover, the inhibition in assay [4] is less than 5%.
Regarding `Cc1ccccc1N1c2ccc(Cl)cc2S(=O)(=O)c2c(N)n[nH]c21`, in assay [1], the inhibition at 10 µM turned out to be 0%. In assay [4], the inhibition was less than 5%.
In assay [1], `Nc1n[nH]c2c1S(=O)(=O)c1cc(Cl)ccc1N2c1cccc(Cl)c1` displayed an inhibition at 10 µM of 0%. Also, the inhibition in assay [4] is less than 5%.
The corresponding values for `Cc1ccc(N2c3cc(Cl)ccc3S(=O)(=O)c3c(N)n[nH]c32)cc1` are 78.8% and less than 5%.
On the same counts, the results for `COc1ccc(N2c3ccc(Cl)cc3S(=O)(=O)c3c(N)nc(N)nc32)cc1` are 0% and less than 5%.
In assay [1], `Cc1ccccc1N1c2cc(Cl)ccc2S(=O)(=O)c2c(N)n[nH]c21` yielded an inhibition at 10 µM of 92.3%. Besides, the Activity is 13 days in assay [2] and 9.75% in assay [3]. For the same compound, the outcome in assay [7] was inactive. The inhibition in assay [4] was less than 5%.
The compound `Cc1ccc(C)c(N2c3ccc(Cl)cc3S(=O)(=O)c3c(N)nc(N)nc32)c1` showed an inhibition at 10 µM in assay [1] of 0%. Also, the inhibition in assay [4] is less than 5%.
On the same counts, the results for `Nc1nc(N)c2c(n1)N(c1ccc(Br)cc1)c1cc(Cl)ccc1S2(=O)=O` are 49% and less than 5%.
On the same counts, the results for `Nc1nc(N)c2c(n1)N(c1ccc(Cl)cc1)c1ccc(Cl)cc1S2(=O)=O` are 0% and less than 5%.
Consider `COc1ccc(N2c3cc(Cl)ccc3S(=O)(=O)c3c(N)nc(N)nc32)cc1`, for which the inhibition at 10 µM in assay [1] amounted to 40.9%. For the same compound, the inhibition in assay [4] was less than 5%.
In assay [1], `Nc1n[nH]c2c1S(=O)(=O)c1ccc(Cl)cc1N2c1cccc(Cl)c1` had an inhibition at 10 µM of 58.9%. Besides, the figures for the Activity in assay [2] and in assay [3] were 12.5 days and 10.33%, respectively. The inhibition in assay [4] was 85.4%.
`Cc1ccccc1N1c2cc(Cl)ccc2S(=O)(=O)c2c(N)nc(N)nc21` returned an inhibition at 10 µM in assay [1] of 72.6%. Besides, the inhibition in assay [4] is less than 5%.
Compound `Nc1nc(N)c2c(n1)N(c1ccc(Cl)cc1)c1cc(Cl)ccc1S2(=O)=O` showed an inhibition at 10 µM in assay [1] of 67.2%. Moreover, the inhibition in assay [4] was less than 5%.
Compound `Cc1ccc(N2c3ccc(Cl)cc3S(=O)(=O)c3c(N)nc(N)nc32)cc1` yielded an inhibition at 10 µM in assay [1] of 0%. The inhibition in assay [4] was less than 5%.
The corresponding values for `Nc1n[nH]c2c1S(=O)(=O)c1cc(Cl)ccc1N2c1ccc(Br)cc1` are 0% and less than 5%.
Turning to `Nc1n[nH]c2c1S(=O)(=O)c1ccc(Cl)cc1N2c1ccc(Br)cc1`, in assay [1], testing at 10 µM gave an inhibition of 26.7%. Moreover, in assay [4], the inhibition was less than 5%.
As for `Nc1n[nH]c2c1S(=O)(=O)c1ccc(Cl)cc1N2c1ccc(Cl)c(Cl)c1`, the inhibition at 10 µM in assay [1] stood at 67.6%. The inhibition in assay [4] is less than 5%.
The compound `CC(=O)N[C@@H](CC(C)C)C(=O)N[C@@H](CC(C)C)C(=O)N[C@H](C=O)CCCNC(=N)N` [LEUPEPTIN] yielded an inhibition at 10 µM in assay [1] of 89.1%.
